The structures appear in SMILES notation.

The results in this text go back to ChEMBL document CHEMBL1141391 (J Med Chem, 2007).

One experiment relates to A2780. Description: Cytotoxicity against A2780 cell line. Format: cell-based. Particulars: Homo sapiens.
Experiment [1] has as its system 1A9/ptx-10. The experiment is described as follows: Inhibition of growth in paclitaxel resistant 1A9-PTX10 F-beta-270V mutant cell line after 72 hrs by SRB assay. Format: functional, cell-based. The following applies: Homo sapiens, 1A9/ptx-10, 72 h. Background: Sulforhodamine B stains cellular protein and so reports cell mass.
The target in another experiment is Tubulin (Homo sapiens) (UniProt P68371+Q9H4B7+P0DPH7+P68366+Q13509+Q71U36+P04350+Q3ZCM7+P07437+P68363+Q9BQE3+Q6PEY2+Q13885+Q9BVA1+Q9BUF5). Description: Induction of GTP-tubulin polymerization. Format: protein-complex assay. In a few lines:
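ED50 for induction of tubulin assembly, read by light scattering at 350 nm or by fluorescence in a 96-well format. GTP-tubulin was used unless otherwise stated. Some samples were run with GDP-tubulin and normalized to the GTP-tubulin scale. Some values are single determinations.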

Experiment [2] has as its system 1A9. The experiment is described as follows: Inhibition of growth in 1A9 cell line after 72 hrs. Type of experiment: functional, cell-based. Particulars: Homo sapiens, 1A9, 72 h.
Experiment [3] concerns 1A9/ptx-10. Description: Relative resistance, IC50 for 1A9-PTX10 F-beta-270V mutant/IC50 for 1A9. Format: functional, Homo sapiens.
The next experiment deals with PC-3. The experiment is described as follows: Cytotoxicity against PC3 cell line by MTT assay. Type of experiment: cell-based. The following applies: Homo sapiens. (In general: Tetrazolium assays rely on reduction of a dye to a coloured formazan, in cell work by metabolically active cells.)
The nature of experiment [4]: Inhibition of growth in epothilone A resistant 1A9-A8 T-beta-274I mutant cell line after 72 hrs by SRB assay. The following applies: Homo sapiens, 1A9, 72 h. Type of experiment: functional, cell-based.
Experiment [5] concerns 1A9. The experiment is described as follows: Relative resistance, IC50 for 1A9-A8 A8 T-beta-274I mutant/IC50 for 1A9. Format: functional, Homo sapiens.

For orientation: IC50 means the concentration at which inhibition is half-maximal. Low readings indicate greater potency, high ones weaker potency. Turning to `CC(=O)O[C@H]1C(=O)[C@@]2(C)[C@@H]3[C@H](OC(=O)c4ccccc4)[C@]4(O)C[C@H](OC(=O)[C@H](O)[C@@H](NC(=O)c5ccccc5)c5ccccc5CCCC(=O)O[C@]35CO[C@@H]5C[C@@H]2O)C(C)=C1C4(C)C`, the IC50 in the experiment with A2780 was found to be 0.5 nM; in the experiment with 1A9/ptx-10 [1], 1.03 nM; with 1A9 [2], 0.07 nM; with PC-3, 2.4 nM; in experiment [4], 0.44 nM. On Tubulin (Homo sapiens), this compound came in with an ED50 of 210 nM. Further, the “Ratio IC50” value in the experiment with 1A9/ptx-10 [3] amounted to 12; in the experiment on 1A9 [5], 6.3.
Take `CC(=O)O[C@H]1C(=O)[C@@]2(C)[C@@H]3[C@H](OC(=O)c4ccccc4)[C@]4(O)C[C@H](OC(=O)[C@H](O)[C@@H](NC(=O)c5ccccc5)c5ccccc5OCCCC(=O)O[C@]35CO[C@@H]5C[C@@H]2O)C(C)=C1C4(C)C`: the IC50 with A2780 was 18.5 nM; in the experiment with 1A9/ptx-10 [1] it was 35.9 nM; with 1A9 [2], 18.9 nM; in the experiment on PC-3, 50 nM; in experiment [4] it was 66.5 nM. Moreover, the ED50 on Tubulin (Homo sapiens) amounted to 830 nM. Also, the “Ratio IC50” value with 1A9/ptx-10 [3] stood at 1.8; in the experiment on 1A9 [5] it was 3.5.
Regarding `CC(=O)O[C@H]1C(=O)[C@@]2(C)[C@@H]3[C@H](OC(=O)c4ccccc4)[C@]4(O)C[C@H](OC(=O)[C@H](O)[C@@H](NC(=O)c5ccccc5)c5ccccc5OC/C=C\C(=O)O[C@]35CO[C@@H]5C[C@@H]2O)C(C)=C1C4(C)C`, the IC50 is 14.5 nM with A2780; 126 nM in the experiment with 1A9/ptx-10 [1]; 7 nM in the experiment with 1A9 [2]; 15 nM in the experiment with PC-3; 26.5 nM in experiment [4]. Moreover, the ED50 at Tubulin (Homo sapiens) was found to be 280 nM. For the same compound, the figures for the “Ratio IC50” value with 1A9/ptx-10 [3] and in the experiment with 1A9 [5] were 17 and 3.8, respectively.
